Results as given in article PMC6800648 (Cell chemical biology, 2019).
Numbered stars: 1 amine (or outer) side, 2 acyl side, 3 side chain; on linkers, the order of the positions; unused ones are H or OH. Square brackets hold non-standard residues; d marks the D form. Peptide text beside a SMILES is read from it. * marks the point of attachment. X2 = COc1ccc(CN(C)CCCC[C@H](N[*:1])C(=O)[*:2])cc1; X5 = CN(CCCC[C@H](N[*:1])C(=O)[*:2])Cc1ccc(F)cc1; X8 = O=C([C@H](CCCCN(C1CCC1)C1CCC1)N[*:1])[*:2]; X3 = CN(CCCC[C@H](N[*:1])C(=O)[*:2])Cc1ccccc1; X7 = CN(CCCC[C@H](N[*:1])C(=O)[*:2])C1CCCCC1; X1 = CCCN(CCCC[C@H](N[*:1])C(=O)[*:2])C(C)C; X6 = CN(CCCC[C@H](N[*:1])C(=O)[*:2])C1CCCC1; Lys(Et,iPr) = CCN(CCCC[C@H](N)C(=O)O)C(C)C; X4 = COC(C)N(C)CCCC[C@H](N[*:1])C(=O)[*:2]; Benzoyl(4-tBu) = CC(C)(C)c1ccc(C(=O)*)cc1; X9 = O=C([C@H](CCCCN1CCCCC1)N[*:1])[*:2]; Lys(Et2) = CCN(CC)CCCC[C@H](N)C(=O)O; Lys(Me2) = CN(C)CCCC[C@H](N)C(=O)O; NMeA = CN[C@@H](C)C(=O)O

What was measured:
CBX7 [1] = target: T1, CBX7 (Mus musculus, UniProt Q8VDS3); assay: Polycomb in-vivo Assay; format: cell-based; settings: for activity in the Polycomb in-vivo Assay (reactivation of GFP expression): 48-hour treatment, flow cytometry
T1 sequence (Q8VDS3 2-69 limits assumed): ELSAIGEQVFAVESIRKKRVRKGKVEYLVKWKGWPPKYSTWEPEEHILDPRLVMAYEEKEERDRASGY

CBX7 chromodomain [2] = target: T2, CBX7 chromodomain (Homo sapiens, UniProt O95931); assay: Fluorescence polarization; format: biochemical; settings: 30 μM CBX7 chromodomain, 100 nM FAM-dsDNA
T2 sequence (O95931 1-62): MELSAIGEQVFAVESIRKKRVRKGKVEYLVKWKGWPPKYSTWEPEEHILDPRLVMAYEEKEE
How it was run: (§1)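 Buffer: 25 mM Tris-HCl pH 7.4, 100 mM NaCl, 0.05% Tween-20, 2 mM DTT; 100 nM FAM-dsDNA or FAM-ANRIL-RNA; 0.2% DMSO; 30 min at RT. Compound titration: eight-point three-fold series from 100 µM with 30 µM CBX7 chromodomain. Ratio mode: CBX7 and test compound co-diluted at fixed 3:1 from 300 µM/100 µM. Polarisation normalised to a no-protein control; α fitted by the Stockton-Ehlert allosteric model.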

CBX7 chromodomain [3] = target: T2, CBX7 chromodomain; assay: Fluorescence polarization; format: biochemical; settings: 30 μM CBX7 chromodomain, 100 nM FAM-ANRIL-RNA
How it was run: as §1

CBX7 chromodomain [4] = target: T2, CBX7 chromodomain; assay: Electrophoretic mobility shift assay; format: biochemical; settings: EMSA, 150 mM CBX7 and 100 nM FAM-dsDNA probe, 1:3 ratio of compound to CBX7
How it was run: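 Buffer: 25 mM Tris-HCl pH 7.4, 100 mM NaCl, 0.05% Tween-20, 2 mM DTT. Compound runs used 150 µM CBX7 with 100 nM FAM-DNA probe and 50 µM test compound (0.3% DMSO); protein-only runs used a three-fold CBX7 series. Binding 20 min on ice. Native 10% Tris-glycine gel at 100 V, 4°C, 90 min in the dark. FAM fluorescence imaged, then Coomassie-stained.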

CBX7 [5] = target: T3, CBX7 (Mus musculus, UniProt Q8VDS3); format: cell-based; settings: TetOFF reporter cell line; UNC4976 compared to UNC3866 treatment
T3 sequence (Q8VDS3 1-158): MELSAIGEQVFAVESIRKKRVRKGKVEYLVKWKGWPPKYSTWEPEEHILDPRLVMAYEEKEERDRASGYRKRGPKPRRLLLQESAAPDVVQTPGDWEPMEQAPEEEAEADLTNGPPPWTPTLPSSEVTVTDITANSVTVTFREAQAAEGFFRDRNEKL

mESCs = assay: CellTiter-Glo viability assay in mESCs; format: cell-based, mouse; settings: 48 hr
How it was run: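 Mouse ES cells, 5,000 per well, exposed in technical triplicate for 48 hr at 37°C to a ten-point three-fold dilution series prepared from 50 mM DMSO stocks (0.2% DMSO final). Media-only wells served as negative controls. After equilibrating at room temperature, CellTiter-Glo was added, with 2 min shaking and 10 min settling, then luminescence read.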

Cc1ccccc1Cn1c(=N)n(CC(O)c2ccc(Cl)c(Cl)c2)c2ccccc21.Cl (centres unmarked) [MS351, reference compound]
activity in the Polycomb in-vivo Assay (reactivation of GFP expression) (CBX7 [1]): inactive | change of fluorescence polarization on compound titration (CBX7 chromodomain [2]): did not observe increased fluorescence polarization | change of fluorescence polarization on compound titration (CBX7 chromodomain [3]): did not observe increased fluorescence polarization | effect on FAM-dsDNA binding to CBX7 (CBX7 chromodomain [4]): did not observe enhancement

COc1cccc(C(=O)N2CCN(C(=O)COc3cccc(C)c3)CC2)c1OC [MS452, reference compound]
activity in the Polycomb in-vivo Assay (reactivation of GFP expression) (CBX7 [1]): inactive | change of fluorescence polarization on compound titration (CBX7 chromodomain [2]): slight destabilizing effect | change of fluorescence polarization on compound titration (CBX7 chromodomain [3]): slight destabilizing effect | effect on FAM-dsDNA binding to CBX7 (CBX7 chromodomain [4]): no effect

CCN(CC)CCCC[C@H](NC(=O)[C@H](CC(C)C)NC(=O)[C@H](C)N(C)C(=O)[C@H](Cc1ccccc1)NC(=O)c1ccc(C(C)(C)C)cc1)C(=O)N[C@@H](CO)C(=O)OC [UNC4219, methyl N^2-N-((4-(tert-butyl)benzoyl)-L-phenylalanyl)-N-methyl-L-alanyl-L-leucyl-N^6,N^6-diethyl-L-lysyl-L-serinate, reference compound] ({Benzoyl(4-tBu)}-F[NMeA]L[Lys(Et2)]S-OMe)
activity in the Polycomb in-vivo Assay (reactivation of GFP expression) (CBX7 [1]): inactive | derepression of the GFP reporter gene / maintenance of Polycomb silencing (CBX7 [5]): unaffected | mESC viability upon compound treatment (mESCs): non-toxic | effect on FAM-dsDNA binding to CBX7 (CBX7 chromodomain [4]): no effect

CCN(CCCC[C@H](NC(=O)[C@H](CC(C)C)NC(=O)[C@H](C)NC(=O)[C@H](Cc1ccccc1)NC(=O)c1ccc(C(C)(C)C)cc1)C(=O)N[C@@H](CO)C(=O)OC)C(C)C [UNC4941, methyl N^2-(4-(tert-butyl)benzoyl)-L-phenylalanyl-L-alanyl-L-leucyl-N^6-ethyl-N^6-isopropyl-L-lysyl-L-serinate] ({Benzoyl(4-tBu)}-FAL[Lys(Et,iPr)]S-OMe)
EC50 (CBX7 [1]): 36.6 ± 1.14 µM

CCCN(CCCC[C@H](NC(=O)[C@H](CC(C)C)NC(=O)[C@H](C)NC(=O)[C@H](Cc1ccccc1)NC(=O)c1ccc(C(C)(C)C)cc1)C(=O)N[C@@H](CO)C(=O)OC)C(C)C [UNC4971, methyl N^2-(4-(tert-butyl)benzoyl)-L-phenylalanyl-L-alanyl-L-leucyl-N^6-isopropyl-N^6-propyl-L-lysyl-L-serinate] ({Benzoyl(4-tBu)}-FAL[X1]S-OMe)
EC50 (CBX7 [1]): 26.5 ± 3.24 µM

COC(=O)[C@H](CO)NC(=O)[C@H](CCCCN(C)C)NC(=O)[C@H](CC(C)C)NC(=O)[C@H](C)NC(=O)[C@H](Cc1ccccc1)NC(=O)c1ccc(C(C)(C)C)cc1 [UNC5352, methyl N^2-(4-(tert-butyl)benzoyl)-L-phenylalanyl-L-alanyl-L-leucyl-N^6,N^6-dimethyl-L-lysyl-L-serinate] ({Benzoyl(4-tBu)}-FAL[Lys(Me2)]S-OMe)
EC50 (CBX7 [1]): 105 ± 11.3 µM

COC(=O)[C@H](CO)NC(=O)[C@H](CCCCN(C1CCC1)C1CCC1)NC(=O)[C@H](CC(C)C)NC(=O)[C@H](C)NC(=O)[C@H](Cc1ccccc1)NC(=O)c1ccc(C(C)(C)C)cc1 [UNC6370, methyl N^2-(4-(tert-butyl)benzoyl)-L-phenylalanyl-L-alanyl-L-leucyl-N^6,N^6-dicyclobutyl-L-lysyl-L-serinate] ({Benzoyl(4-tBu)}-FAL[X8]S-OMe)
EC50 (CBX7 [1]): 13.7 ± 0.535 µM

COC(=O)[C@H](CO)NC(=O)[C@H](CCCCN(C)C1CCCC1)NC(=O)[C@H](CC(C)C)NC(=O)[C@H](C)NC(=O)[C@H](Cc1ccccc1)NC(=O)c1ccc(C(C)(C)C)cc1 [UNC6371, methyl N^2-(4-(tert-butyl)benzoyl)-L-phenylalanyl-L-alanyl-L-leucyl-N^6-cyclopentyl-N^6-methyl-L-lysyl-L-serinate] ({Benzoyl(4-tBu)}-FAL[X6]S-OMe)
EC50 (CBX7 [1]): ~20 µM

COC(=O)[C@H](CO)NC(=O)[C@H](CCCCN(C)C1CCCCC1)NC(=O)[C@H](CC(C)C)NC(=O)[C@H](C)NC(=O)[C@H](Cc1ccccc1)NC(=O)c1ccc(C(C)(C)C)cc1 [UNC6372, methyl N^2-(4-(tert-butyl)benzoyl)-L-phenylalanyl-L-alanyl-L-leucyl-N^6-cyclohexyl-N^6-methyl-L-lysyl-L-serinate] ({Benzoyl(4-tBu)}-FAL[X7]S-OMe)
EC50 (CBX7 [1]): 4.59 ± 0.292 µM

COC(=O)[C@H](CO)NC(=O)[C@H](CCCCN1CCCCC1)NC(=O)[C@H](CC(C)C)NC(=O)[C@H](C)NC(=O)[C@H](Cc1ccccc1)NC(=O)c1ccc(C(C)(C)C)cc1 [UNC6374, methyl ((S)-2-((S)-2-((S)-2-((S)-2-(4-(tert-butyl)benzamido)-3-phenylpropanamido)propanamido)-4-methylpentanamido)-6-(piperidin-1-yl)hexanoyl)-L-serinate] ({Benzoyl(4-tBu)}-FAL[X9]S-OMe)
EC50 (CBX7 [1]): 33.1 ± 1.9 µM

COC(=O)[C@H](CO)NC(=O)[C@H](CCCCN(C)Cc1ccccc1)NC(=O)[C@H](CC(C)C)NC(=O)[C@H](C)NC(=O)[C@H](Cc1ccccc1)NC(=O)c1ccc(C(C)(C)C)cc1 [UNC6375, methyl N^6-benzyl-N^2-(4-(tert-butyl)benzoyl)-L-phenylalanyl-L-alanyl-L-leucyl-N^6-methyl-L-lysyl-L-serinate] ({Benzoyl(4-tBu)}-FAL[X3]S-OMe)
EC50 (CBX7 [1]): 2.36 ± 0.115 µM

COC(=O)[C@H](CO)NC(=O)[C@H](CCCCN(C)Cc1ccc(F)cc1)NC(=O)[C@H](CC(C)C)NC(=O)[C@H](C)NC(=O)[C@H](Cc1ccccc1)NC(=O)c1ccc(C(C)(C)C)cc1 [UNC6376, methyl N^2-(4-(tert-butyl)benzoyl)-L-phenylalanyl-L-alanyl-L-leucyl-N^6-(4-fluorobenzyl)-N^6-methyl-L-lysyl-L-serinate] ({Benzoyl(4-tBu)}-FAL[X5]S-OMe)
EC50 (CBX7 [1]): 2.22 ± 0.194 µM

COC(=O)[C@H](CO)NC(=O)[C@H](CCCCN(C)C(C)OC)NC(=O)[C@H](CC(C)C)NC(=O)[C@H](C)NC(=O)[C@H](Cc1ccccc1)NC(=O)c1ccc(C(C)(C)C)cc1 (stereo partly drawn) [UNC6481, methyl N^2-(4-(tert-butyl)benzoyl)-L-phenylalanyl-L-alanyl-L-leucyl-N^6-(1-methoxyethyl)-N^6-methyl-L-lysyl-L-serinate] ({Benzoyl(4-tBu)}-FAL[X4]S-OMe)
EC50 (CBX7 [1]): 23.7 ± 1.74 µM

COC(=O)[C@H](CO)NC(=O)[C@H](CCCCN(C)Cc1ccc(OC)cc1)NC(=O)[C@H](CC(C)C)NC(=O)[C@H](C)NC(=O)[C@H](Cc1ccccc1)NC(=O)c1ccc(C(C)(C)C)cc1 [UNC6483, methyl N^2-(4-(tert-butyl)benzoyl)-L-phenylalanyl-L-alanyl-L-leucyl-N^6-(4-methoxybenzyl)-N^6-methyl-L-lysyl-L-serinate] ({Benzoyl(4-tBu)}-FAL[X2]S-OMe)
EC50 (CBX7 [1]): 2.06 ± 0.135 µM
